Consider 4 compounds from ChEMBL document CHEMBL1149790, “Synthesis of some novel thiourea derivatives obtained from 5-[(4-aminophenoxy)methyl]-4-alkyl/aryl-2,4-dihydro-3H-1,2,4-triazole-3-thiones and evaluation as antiviral/anti-HIV and anti-tuberculosis agents” (Eur J Med Chem, 2008).

Values after ≈ are worked out from the molar mass of the structure shown.

Data set [1] relates to Vesicular stomatitis virus. As to the kind of experiment: Antiviral activity against in Vesicular stomatitis virus in human E6SM cells assessed as reduction of virus-induced cytopathogenicity. Format: functional. The essentials:
(§1)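 Confluent cell monolayers (E6SM, HEL, HeLa or Vero, per line) inoculated with 100 CCID50 virus; 1 h adsorption, residual virus removed, then incubated with compound at 400, 200, 100 … µg/ml. Cytopathicity scored once complete in untreated virus controls; MIC = concentration inhibiting virus-induced cytopathicity.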

A further data set relates to Punta Toro virus. The data set can be described thus: Antiviral activity against Punta Toro virus in african green monkey Vero cells assessed as reduction of virus-induced cytopathogenicity. Format: functional. In a few lines: as §1
The test system of data set [2] is Respiratory syncytial virus. The data set can be described thus: Antiviral activity against respiratory syncytial virus in human HeLa cells assessed as inhibition of virus-induced cytopathogenicity. Format: functional. In a few lines:
as §1
For orientation: Damage to the host cells serves as the signal in cytopathic effect assays.

In another data set the test system is Sindbis virus. As to the kind of experiment: Antiviral activity against Sindbis virus in african green monkey Vero cells assessed as reduction of virus-induced cytopathogenicity. Format: functional. The essentials: as §1
The nature of data set [3]: Cytotoxicity against human MT4 cells by MTT assay. In kind it is cell-based. In a few lines: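 Mock-infected MT-4 cells (6 × 10⁵ cells/ml) with serial five-fold compound dilutions in triplicate; MTT reduction read at 540 and 690 nm after 5 days, median OD of three wells; CC50 = concentration reducing OD540 of mock-infected control by 50%.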
A general note: Tetrazolium assays rely on reduction of a dye to a coloured formazan, in cell work by metabolically active cells.

In data set [4] the test system is Coxsackievirus B4. As to the kind of experiment: Antiviral activity against Coxsackie virus B4 in african green monkey Vero cells assessed as reduction of virus-induced cytopathogenicity. In kind it is functional. Conditions: Enterovirus B. In a few lines: as §1
Data set [5] deals with Human alphaherpesvirus 1. As to the kind of experiment: Antiviral activity against HSV1 KOS in human E6SM cells assessed as reduction of virus-induced cytopathogenicity. Format: functional. Conditions: Human alphaherpesvirus 1, KOS. In a few lines: as §1
Data set [6] deals with Human alphaherpesvirus 3. As to the kind of experiment: Antiviral activity against TK+ VZV OKA infected HEL cells assessed as reduction in virus plaque formation. In kind it is functional, organism-based. The following applies: Human alphaherpesvirus 3, OKA.
Data set [7] relates to Human betaherpesvirus 5. As to the kind of experiment: Antiviral activity against human cytomegalovirus AD169 infected HEL cells assessed as reduction in virus plaque formation. In kind it is functional, organism-based. The following applies: Human betaherpesvirus 5, AD169, HEL.
The nature of data set [8]: Cytotoxicity against human HEL cells assessed as reduction of cell growth. Format: cell-based. The essentials: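 HEL cells; CC50 = compound concentration reducing cell growth by 50%.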
Data set [9] relates to Human immunodeficiency virus 1. As to the kind of experiment: Antiviral activity against HIV1 3B in human MT4 cells assessed as protection against virus-induced cytopathogenicity by MTT assay. In kind it is functional, organism-based. Further details: Activity: concentration or dose not given beside the values. Conditions: for IC50: Human immunodeficiency virus 1, 3B, MT4. In a few lines:
(§2)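 MT-4 cells at 6 × 10⁵ cells/ml infected with HIV-1 IIIB or HIV-2 ROD at 100–300 CCID50; compounds in serial five-fold dilutions, triplicate mock- and virus-infected wells. MTT viability read at 540 and 690 nm after 5 days, median OD of three wells; EC50 = 50% protection from viral cytopathic effect.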

For data set [10], the system named is Human alphaherpesvirus 3. As to the kind of experiment: Antiviral activity against TK- VZV 07/1 infected HEL cells assessed as reduction in virus plaque formation. Format: functional, organism-based. Conditions: Human alphaherpesvirus 3, 07/1, HEL.
Data set [11] has as its system Human alphaherpesvirus 1. As to the kind of experiment: Antiviral activity against HSV1 KOS in human HEL cells assessed as reduction of virus-induced cytopathogenicity. Format: functional. Conditions: Human alphaherpesvirus 1, KOS. The essentials:
as §1

In the next data set the test system is Human respirovirus 3. As to the kind of experiment: Antiviral activity against Parainfluenza 3 virus in african green monkey Vero cells assessed as reduction of virus-induced cytopathogenicity. Format: functional. The essentials:
as §1

The nature of data set [12]: Cytotoxicity against human HeLa cells. In kind it is cell-based. In a few lines:
(§3)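 Uninfected cell cultures exposed to test compounds alongside antiviral assays; minimum cytotoxic concentration (MCC) = concentration causing a microscopically detectable alteration of cell morphology.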

Data set [13] has as its system Human alphaherpesvirus 2. As to the kind of experiment: Antiviral activity against HSV2 G in human E6SM cells assessed as reduction of virus-induced cytopathogenicity. Conditions: Human alphaherpesvirus 2, G. Format: functional. The essentials:
as §1

The subject of data set [14] is Mammalian orthoreovirus 1. As to the kind of experiment: Antiviral activity against Reo virus 1 in african green monkey Vero cells assessed as reduction of virus-induced cytopathogenicity. Format: functional. In a few lines:
as §1

In data set [15] the test system is Human alphaherpesvirus 2. As to the kind of experiment: Antiviral activity against HSV2 G in human HEL cells assessed as reduction of virus-induced cytopathogenicity. The following applies: Human alphaherpesvirus 2, G. Format: functional. In a few lines:
as §1

Data set [16] concerns Coxsackievirus B4. As to the kind of experiment: Antiviral activity against Coxsackie virus B4 in human HeLa cells assessed as inhibition of virus-induced cytopathogenicity. Format: functional. Conditions: Enterovirus B. The essentials:
as §1

In data set [17] the test system is Human immunodeficiency virus 2. As to the kind of experiment: Antiviral activity against HIV2 ROD in human MT4 cells assessed as protection against virus-induced cytopathogenicity by MTT assay. Format: functional, organism-based. More on the design: Activity: concentration or dose not given beside the values. The following applies: for IC50: Human immunodeficiency virus 2, ROD, MT4. In a few lines: as §2

Data set [18] concerns Human alphaherpesvirus 1. As to the kind of experiment: Antiviral activity against thymidine kinase deficient and acyclovir resistant HSV1 KOS in human HEL cells assessed as reduction of virus-induced cytopathogenicity. In kind it is functional. The following applies: Human alphaherpesvirus 1, KOS. The essentials:
as §1

Data set [19] has as its system Vesicular stomatitis virus. The data set can be described thus: Antiviral activity against in Vesicular stomatitis virus in human HEL cells assessed as reduction of virus-induced cytopathogenicity. In kind it is functional. The essentials: as §1
Data set [20] can be described thus: Cytotoxicity against human E6SM cells. Format: cell-based. Conditions: E6SM cells. The essentials:
as §3

A short description of data set [21]: Cytotoxicity against human HEL cells assessed as alteration of cell morphology. Format: cell-based. The essentials: as §3
Data set [22] deals with Human alphaherpesvirus 1. As to the kind of experiment: Antiviral activity against thymidine kinase deficient and acyclovir resistant HSV1 KOS in human E6SM cells assessed as reduction of virus-induced cytopathogenicity. Conditions: Human alphaherpesvirus 1, KOS. Format: functional. In a few lines: as §1
The test system of data set [23] is Vesicular stomatitis virus. As to the kind of experiment: Antiviral activity against vesicular stomatitis virus in human HeLa cells assessed as inhibition of virus-induced cytopathogenicity. Format: functional. The essentials: as §1
Data set [24] relates to Human betaherpesvirus 5. The data set can be described thus: Antiviral activity against human cytomegalovirus Davis infected HEL cells assessed as reduction in virus plaque formation. Format: functional, organism-based. Conditions: Human betaherpesvirus 5, Davis.
The test system of a further data set is Vero. As to the kind of experiment: Cytotoxicity against african green monkey Vero cells. In kind it is cell-based. The following applies: chlorocebus sabaeus. In a few lines: as §3

A word on the CC50: it is the concentration at which the toxic effect on the cells reaches its halfway point. In general, EC50 refers to the midpoint of the concentration-response curve. One may read the IC50 as the concentration that gives 50% inhibition. Consider `C=CCNC(=S)Nc1ccc(OCc2n[nH]c(=S)n2-c2ccccc2)cc1`, for which the MIC in [1] was 240 µg/mL (≈ 604 µM); with Punta Toro virus, more than 80 µg/mL; in data set [2] it was more than 80 µg/mL; in the data set with Sindbis virus, more than 80 µg/mL; in the data set on Coxsackievirus B4 [4], 48 µg/mL (≈ 121 µM); in the data set on Human alphaherpesvirus 1 [5], 240 µg/mL (≈ 604 µM). In addition, the MIC in the data set with Human alphaherpesvirus 1 [11] was 240 µg/mL (≈ 604 µM); in the data set on Human respirovirus 3, more than 80 µg/mL; in the data set on Human alphaherpesvirus 2 [13] it was 240 µg/mL (≈ 604 µM); in data set [14], more than 80 µg/mL; in the data set with Human alphaherpesvirus 2 [15] it was 240 µg/mL (≈ 604 µM); with Coxsackievirus B4 [16] it was more than 80 µg/mL. The MIC was 240 µg/mL (≈ 604 µM) in the data set on Human alphaherpesvirus 1 [18], 240 µg/mL (≈ 604 µM) in data set [19], 240 µg/mL (≈ 604 µM) in the data set with Human alphaherpesvirus 1 [22] and more than 80 µg/mL in data set [23]. Further, the figures for the CC50 in data set [3] and in [8] were 107 µg/mL (≈ 269 µM) and more than 50 µg/mL, respectively. In addition, the EC50 in the data set with Human alphaherpesvirus 3 [6], in the data set with Human betaherpesvirus 5 [7], with Human alphaherpesvirus 3 [10] and with Human betaherpesvirus 5 [24] was more than 100 µg/mL each time. The Activity in data set [9] is 1.5%; in [17] it was 0.5%; in the data set on Vero, 400 µg/mL. Also, the IC50 in data set [9] is more than 92.3 µg/mL; in data set [17], more than 103 µg/mL. The results for the MCC in [12], in data set [20] and in data set [21] were 400 µg/mL, more than 400 µg/mL and more than 400 µg/mL, respectively.
For the compound `Cn1c(COc2ccc(N)cc2)n[nH]c1=S`, the MIC in [1] is more than 400 µg/mL; in the data set on Punta Toro virus, more than 3.2 µg/mL; in data set [2] it was more than 400 µg/mL; in the data set with Sindbis virus it was more than 3.2 µg/mL; with Coxsackievirus B4 [4], more than 3.2 µg/mL; in the data set on Human alphaherpesvirus 1 [5] it was 400 µg/mL (≈ 1690 µM). In addition, the MIC in the data set with Human alphaherpesvirus 1 [11] is 400 µg/mL (≈ 1690 µM); in the data set on Human respirovirus 3, more than 3.2 µg/mL; with Human alphaherpesvirus 2 [13], 80 µg/mL (≈ 339 µM); in data set [14], more than 3.2 µg/mL; in the data set with Human alphaherpesvirus 2 [15], 80 µg/mL (≈ 339 µM); with Coxsackievirus B4 [16], more than 400 µg/mL. Besides, the MIC in the data set on Human alphaherpesvirus 1 [18] is 80 µg/mL (≈ 339 µM); in data set [19], more than 400 µg/mL; in the data set with Human alphaherpesvirus 1 [22], 80 µg/mL (≈ 339 µM); in [23] it was more than 400 µg/mL. For the same compound, the cytotoxic concentration (CC50) in data set [3] was not below 119 µg/mL; in data set [8], more than 50 µg/mL. The EC50 with Human alphaherpesvirus 3 [6], with Human betaherpesvirus 5 [7], with Human alphaherpesvirus 3 [10] and in the data set on Human betaherpesvirus 5 [24] was more than 100 µg/mL in each case. The results for the Activity (in [9]; in [17]; in the data set on Vero) were 2.5%, 4% and 16 µg/mL, respectively. Moreover, the IC50 in data set [9] and in data set [17] was more than 125 µg/mL throughout. The MCC in data set [12], in [20] and in data set [21] was more than 400 µg/mL each time.
For `C=CCn1c(COc2ccc(NC(=S)NC)cc2)n[nH]c1=S`, the MIC is more than 400 µg/mL in data set [1]; more than 80 µg/mL in the data set on Punta Toro virus; more than 80 µg/mL in data set [2]; more than 80 µg/mL in the data set with Sindbis virus; more than 80 µg/mL with Coxsackievirus B4 [4]; more than 400 µg/mL in the data set with Human alphaherpesvirus 1 [5]. The MIC with Human alphaherpesvirus 1 [11] was more than 400 µg/mL; with Human respirovirus 3, more than 80 µg/mL; in the data set with Human alphaherpesvirus 2 [13] it was more than 400 µg/mL; in data set [14], more than 80 µg/mL; with Human alphaherpesvirus 2 [15], more than 400 µg/mL; in the data set on Coxsackievirus B4 [16] it was more than 80 µg/mL. Also, the MIC in the data set on Human alphaherpesvirus 1 [18] is more than 400 µg/mL; in data set [19] it was more than 400 µg/mL; in the data set with Human alphaherpesvirus 1 [22] it was more than 400 µg/mL; in [23], more than 80 µg/mL. For the same compound, the 50% cytotoxic concentration (CC50) in [3] was 108 µg/mL (≈ 323 µM); in [8], more than 50 µg/mL. Besides, the EC50 in the data set with Human alphaherpesvirus 3 [6], in the data set with Human betaherpesvirus 5 [7], with Human alphaherpesvirus 3 [10] and in the data set on Human betaherpesvirus 5 [24] was more than 100 µg/mL each time. Further, the results for the Activity (in data set [9]; in data set [17]; with Vero) were 1%, 3.5% and 400 µg/mL, respectively. Moreover, the results for the IC50 in data set [9] and in data set [17] were more than 101 µg/mL and more than 110 µg/mL, respectively. Further, the MCC in data set [12] is 400 µg/mL; in data set [20], more than 400 µg/mL; in [21] it was more than 400 µg/mL.
For the compound `Nc1ccn(C[C@@H](CO)OCP(=O)(O)O)c(=O)n1.O.O` [CIDOFOVIR], the EC50 in the data set on Human betaherpesvirus 5 [7] came out at 0.075 µg/mL; with Human betaherpesvirus 5 [24] it was 0.64 µg/mL. The CC50 in [8] is not below 18 µg/mL. Moreover, the MCC in [21] is more than 400 µg/mL.
